Measurements: ChEMBL document CHEMBL1145048, “Functionalized glycomers as growth inhibitors and inducers of apoptosis in human glioblastoma cells” (J Med Chem, 2003)

Key:
Type in all cases: functional, cell-based
[1] = Glycomer activity determined as growth inhibition of human glioblastoma LN18 cells
In short: (§1)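 Cells grown 24 h with FCS, then 24 h without FCS, then exposed to glycomers at increasing concentrations in serum-free medium for 24 h. MTT at 0.2 mg/mL was added for the last 2 h, formazan was dissolved in 0.1 N HCl/2-propanol and read at 540 nm. Growth inhibition = treated/control MTT reduction. IC50 is the concentration giving 50% inhibition from dose–response curves. Triplicate, mean ± SD.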

[2] = Glycomer activity determined as growth inhibition of human glioblastoma LNZ308 cells; in short: as §1
[3] = Apoptosis index was determined against human glioblastoma LN18 cells at concentration of 11 uM after total exposure time of 15 hours
In short: (§2)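 Cells seeded to half confluence in DMEM-10% FCS for 24 h, then held 24 h without FCS before glycomer addition in serum-free medium. At the end of the incubation, histone-associated DNA fragments (mono- and oligonucleosomes) in still-adherent cells were measured by photometric ELISA (absorbance 405 nm). Apoptosis index = absorbance of treated / untreated wells, untreated set at 1.00. Done in triplicate.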

[4] = Efficacy index was evaluated as ratio of apoptosis index to MTT reduction for human glioblastoma LN18 cells at 0 uM concentration
In short: (§3)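 Cells grown 24 h with FCS, then deprived of FCS for 10 h, then exposed to glycomers for 12 h. In adherent cells, MTT reduction (540 nm), [3H]-thymidine incorporation (cpm) and nucleosome-fragment apoptosis index (treated vs control) were measured. Efficacy index = ratio of thymidine incorporation or apoptosis index to MTT reduction.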

[5] = Efficacy index was evaluated as ratio of apoptosis index to MTT reduction for human glioblastoma LN18 cells at 11.3 uM concentration; in short: as §3
[6] = Efficacy index was evaluated as ratio of apoptosis index to MTT reduction for human glioblastoma LN18 cells at 22.5 uM concentration; in short: as §3
[7] = Efficacy index was evaluated as ratio of apoptosis index to MTT reduction for human glioblastoma LN18 cells at 4.5 uM concentration; in short: as §3
[8] = Efficacy index was evaluated as ratio of inhibition of DNA synthesis (3HT incorporation) to inhibition of growth(MTT) for human glioblastoma LN18 cells at 0 uM concentration; in short: as §3
[9] = Efficacy index was evaluated as ratio of inhibition of DNA synthesis (3HT incorporation) to inhibition of growth(MTT) for human glioblastoma LN18 cells at 11.3 uM concentration; in short: as §3
[10] = Efficacy index was evaluated as ratio of inhibition of DNA synthesis (3HT incorporation) to inhibition of growth(MTT) for human glioblastoma LN18 cells at 22.5 uM concentration; in short: as §3
[11] = Efficacy index was evaluated as ratio of inhibition of DNA synthesis (3HT incorporation) to inhibition of growth(MTT) for human glioblastoma LN18 cells at 4.5 uM concentration; in short: as §3
[12] = Efficacy index was evaluated as ratio of apoptosis index to MTT reduction for human glioblastoma LNZ308 cells at 0 uM concentration; in short: as §3
[13] = Efficacy index was evaluated as ratio of apoptosis index to MTT reduction for human glioblastoma LNZ308 cells at 11.3 uM concentration; in short: as §3
[14] = Efficacy index was evaluated as ratio of apoptosis index to MTT reduction for human glioblastoma LNZ308 cells at 22.5 uM concentration; in short: as §3
[15] = Efficacy index was evaluated as ratio of apoptosis index to MTT reduction for human glioblastoma LNZ308 cells at 4.5 uM concentration; in short: as §3
[16] = Apoptosis index was determined against human glioblastoma LNZ308 cells at concentration of 11 uM after total exposure time of 15 hours; in short: as §2
[17] = Efficacy index was evaluated as ratio of inhibition of DNA synthesis (3HT incorporation) to inhibition of growth(MTT) for human glioblastoma LNZ308 cells at 0 uM concentration; in short: as §3
[18] = Efficacy index was evaluated as ratio of inhibition of DNA synthesis (3HT incorporation) to inhibition of growth(MTT) for human glioblastoma LNZ308 cells at 11.3 uM concentration; in short: as §3
[19] = Efficacy index was evaluated as ratio of inhibition of DNA synthesis (3HT incorporation) to inhibition of growth(MTT) for human glioblastoma LNZ308 cells at 22.5 uM concentration; in short: as §3
[20] = Apoptosis index was determined against human glioblastoma LN18 cells at concentration of 25 uM after total exposure time of 24 hours; in short: as §2
[21] = Apoptosis index was determined against human glioblastoma LNZ308 cells at concentration of 25 uM after otal exposure time of 24 hours; in short: as §2
[22] = Apoptosis index was determined against human glioblastoma LNZ308 cells at concentration of 25 uM after total exposure time of 24 hours; in short: as §2

| SMILES | IC50 ([1]; Homo sapiens, LN-18) [µM] | IC50 ([2]; Homo sapiens, LNZ308) [µM] | other results |
| --- | --- | --- | --- |
| C=CCO[C@H]1[C@H](O)[C@H](COCc2ccccc2)O[C@@H](Oc2ccc(Br)cc2)[C@H]1OC(=O)CCC | > 50 | > 50 |  |
| CO[C@@H]1[C@H](O)[C@H](Oc2ccc(I)cc2)O[C@@H](COS(=O)(=O)c2cccc(C(F)(F)F)c2)[C@H]1O | > 50 | > 50 |  |
| CCCC(=O)O[C@@H]1[C@H](Oc2ccc(I)cc2)O[C@@H](COCc2ccccc2)[C@@H](O)[C@@H]1OC | > 50 | > 50 |  |
| C=CCO[C@H]1[C@H](O)[C@H](COCc2ccccc2)O[C@@H](Oc2ccc(I)cc2)[C@H]1OC(=O)CC | 11.5 | 17.5 | Apoptosis index [3]: 3.67; Efficacy index [4]: 0.93; Efficacy index [5]: 4.85; Efficacy index [6]: 8.3; Efficacy index [7]: 1.92; Efficacy index [8]: 16.2; Efficacy index [9]: 0.09; Efficacy index [10]: 0.58; Efficacy index [11]: 6.23; Efficacy index [12]: 0.95; Efficacy index [13]: 0.7; Efficacy index [14]: 2.32; Efficacy index [15]: 0.62; Apoptosis index [16]: 0.91; Efficacy index [17]: 9.79; Efficacy index [18]: 2.04; Efficacy index [19]: 0.34 |
| C=CCO[C@H]1[C@H](O)[C@H](COCc2ccccc2)O[C@@H](Oc2ccc(OC)cc2)[C@H]1OC(C)=O | > 50 | > 50 |  |
| CCCO[C@H]1[C@H](O)[C@H](COS(=O)(=O)c2cccc(C(F)(F)F)c2)O[C@@H](Oc2ccccc2)[C@H]1OC(=O)CCC | > 50 | > 50 |  |
| CCCO[C@H]1[C@H](O)[C@H](COCc2ccccc2)O[C@@H](Oc2ccc(OC)cc2)[C@H]1OC(C)=O | > 50 | > 50 |  |
| C=CCO[C@@H]1[C@H](OC(=O)CC)[C@H](Oc2ccc(I)cc2)O[C@@H](COS(=O)(=O)c2cccc(C(F)(F)F)c2)[C@H]1OCc1ccc(OC)cc1 | > 50 | > 50 |  |
| C=CCO[C@H]1[C@@H](O)[C@H](COCc2ccccc2)O[C@@H](Oc2ccc(I)cc2)[C@H]1OC(=O)CCC | 20 | 37 |  |
| C=CCO[C@H]1[C@@H](O)[C@H](COS(=O)(=O)c2cccc(C(F)(F)F)c2)O[C@@H](Oc2ccc(I)cc2)[C@H]1OC(=O)C(C)C | 18.5 | 18 |  |
| C=CCO[C@H]1[C@H](O)[C@H](COCc2ccccc2)O[C@@H](Oc2ccc(I)cc2)[C@H]1OC(=O)C(C)C | > 50 | > 50 |  |
| C=CCO[C@H]1[C@H](O)[C@H](COS(=O)(=O)c2cccc(C(F)(F)F)c2)O[C@@H](Oc2ccc(I)cc2)[C@H]1OC(=O)CCc1ccccc1 | > 50 | > 50 |  |
| C=CCO[C@H]1[C@H](O)[C@H](COS(=O)(=O)c2cccc(C(F)(F)F)c2)O[C@@H](Oc2ccc(I)cc2)[C@H]1OC(=O)CCC (stereo in doubt; 8c) [listing 1 of 2 here] |  |  | Apoptosis index [20]: 0.44; Apoptosis index [21]: 0.41 |
| C=CCO[C@H]1[C@H](O)[C@H](COCc2ccccc2)O[C@@H](Oc2ccc(I)cc2)[C@H]1OC(=O)CCC | 7.5 | 11.5 | Apoptosis index [20]: 1.6; Apoptosis index [22]: 2.27 |
| C=CCOC1C(O)C(CNS(=O)(=O)c2cccc(C(F)(F)F)c2)OC(Oc2ccc(I)cc2)C1OC(=O)CCC (stereo in doubt; 17a) |  |  | IC50 ([1]; ln18): 25 µM; IC50 ([2]; lnz308): 26 µM |
| CCCC(=O)O[C@@H]1[C@H](Oc2ccc(I)cc2)O[C@@H](COCc2ccccc2)[C@@H](O)[C@@H]1OCCO | > 50 | > 50 |  |
| C=CCO[C@H]1[C@H](O)[C@H](COS(=O)(=O)c2cccc(C(F)(F)F)c2)O[C@@H](Oc2ccc(I)cc2)[C@H]1OC(=O)CCC (stereo in doubt; 16a) | 40 | 29 |  |
| C=CCO[C@H]1[C@H](O)[C@H](COS(=O)(=O)c2cccc(C(F)(F)F)c2)O[C@H](Oc2ccc(I)cc2)[C@@H]1OC(=O)CCC | 25 | 42 |  |
| C=CCOC1C(O)C(CNS(=O)(=O)c2cccc(C(F)(F)F)c2)OC(Oc2ccc(I)cc2)C1OC(=O)C(C)C (stereo not drawn) | 12.5 | 7.5 |  |
| CCCO[C@@H]1[C@H](O)[C@H](Oc2ccccc2)O[C@@H](COCc2ccccc2)[C@H]1O | > 50 | > 50 | Apoptosis index [20]: 1.29 |
| C=CCOC1C(O)C(CNS(=O)(=O)c2cccc(C(F)(F)F)c2)OC(Oc2ccc(I)cc2)C1O (stereo not drawn) | 16 | 27 |  |
| C=CCO[C@H]1[C@H](O)[C@H](COS(=O)(=O)c2cccc(C(F)(F)F)c2)O[C@@H](Oc2ccc(I)cc2)[C@H]1OC(C)=O | 12.5 | 13 |  |
| CCCC(=O)O[C@@H]1[C@H](Oc2ccc(I)cc2)O[C@@H](COS(=O)(=O)c2cccc(C(F)(F)F)c2)[C@@H](O)[C@@H]1OC | 26 | 22 |  |
| C=CCO[C@@H]1[C@H](O)[C@H](Oc2ccc(I)cc2)O[C@@H](COS(=O)(=O)c2cccc(C(F)(F)F)c2)[C@H]1O | 21 | 19 |  |
| C=CCO[C@H]1[C@H](O)[C@H](COS(=O)(=O)c2cccc(C(F)(F)F)c2)O[C@@H](Oc2ccc(Br)cc2)[C@H]1OC(=O)CCC | > 50 | > 50 |  |
| C=CCO[C@@H]1[C@H](O)[C@H](Oc2ccc(Br)cc2)O[C@@H](COCc2ccccc2)[C@H]1O | > 50 | > 50 | Apoptosis index [20]: 1.19 |
| C=CCOC1C(O)C(CNS(=O)(=O)c2cccc(C(F)(F)F)c2)OC(Oc2ccc(I)cc2)C1OC(=O)CC (stereo not drawn) |  |  | Apoptosis index [3]: 0.98; Efficacy index [4]: 0.93; Efficacy index [5]: 1.63; Efficacy index [6]: 8.43; Efficacy index [7]: 0.88; Efficacy index [8]: 16.2; Efficacy index [9]: 0.07; Efficacy index [10]: 0.47; Efficacy index [11]: 3.11; Efficacy index [12]: 0.95; Efficacy index [13]: 1.81; Efficacy index [14]: 6.18; Efficacy index [15]: 0.72; Apoptosis index [16]: 1.45; Efficacy index [18]: 0.64; Efficacy index [19]: 0.35 |
| C=CCO[C@H]1[C@H](O)[C@H](COS(=O)(=O)c2cccc(C(F)(F)F)c2)O[C@@H](Oc2ccc(I)cc2)[C@H]1OC(=O)CCC (stereo in doubt; 8c) [listing 2 of 2 here] |  |  | IC50 ([1]; ln18): 43 µM; IC50 ([2]; lnz308): 41 µM |
| C=CCOC1C(O)C(CNS(=O)(=O)c2cccc(C(F)(F)F)c2)OC(Oc2ccc(I)cc2)C1OC(=O)CCC (stereo in doubt; 10b) |  | 17.5 | IC50 ([1]; ln18): 6.5 µM |
